From ChEMBL document CHEMBL3627613, “4-Aminoquinoline derivatives as novel Mycobacterium tuberculosis GyrB inhibitors: Structural optimization, synthesis and biological evaluation” (Eur J Med Chem, 2015)
≈ marks a conversion by molar mass, not a printed value.

Assays:
[1] = molecular target: DNA gyrase subunit A/DNA gyrase subunit B (Mycobacterium tuberculosis (strain ATCC 25618 / H37Rv), UniProt P9WG45+P9WG47); assay: Inhibition of DNA gyrase GyrA/GyrB in Mycobacterium tuberculosis incubated for 30 mins assessed as reduction in supercoiling of relaxed relaxed pBR322 DNA by ethidium bromide staining based agarose gel electrophoresis method
DNA gyrase subunit A/DNA gyrase subunit B, sequence (P9WG45 whole entry): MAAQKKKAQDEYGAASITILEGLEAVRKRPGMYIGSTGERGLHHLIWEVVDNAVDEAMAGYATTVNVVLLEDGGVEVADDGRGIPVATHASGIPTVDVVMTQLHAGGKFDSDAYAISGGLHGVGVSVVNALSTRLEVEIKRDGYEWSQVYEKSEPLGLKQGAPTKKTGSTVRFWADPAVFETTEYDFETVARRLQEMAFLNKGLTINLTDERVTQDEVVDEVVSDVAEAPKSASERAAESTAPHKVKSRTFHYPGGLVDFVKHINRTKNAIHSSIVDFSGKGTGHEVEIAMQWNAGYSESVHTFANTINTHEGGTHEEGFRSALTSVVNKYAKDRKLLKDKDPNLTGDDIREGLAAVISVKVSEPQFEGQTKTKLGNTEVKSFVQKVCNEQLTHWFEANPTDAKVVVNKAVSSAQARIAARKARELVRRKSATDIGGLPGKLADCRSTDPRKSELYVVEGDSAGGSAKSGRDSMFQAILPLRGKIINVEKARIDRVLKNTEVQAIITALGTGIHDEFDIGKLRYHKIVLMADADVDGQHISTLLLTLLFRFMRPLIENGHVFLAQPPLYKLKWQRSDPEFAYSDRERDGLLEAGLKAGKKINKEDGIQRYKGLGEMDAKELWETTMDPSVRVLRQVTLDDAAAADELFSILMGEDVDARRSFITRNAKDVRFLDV
DNA gyrase subunit A/DNA gyrase subunit B, sequence (P9WG47 whole entry): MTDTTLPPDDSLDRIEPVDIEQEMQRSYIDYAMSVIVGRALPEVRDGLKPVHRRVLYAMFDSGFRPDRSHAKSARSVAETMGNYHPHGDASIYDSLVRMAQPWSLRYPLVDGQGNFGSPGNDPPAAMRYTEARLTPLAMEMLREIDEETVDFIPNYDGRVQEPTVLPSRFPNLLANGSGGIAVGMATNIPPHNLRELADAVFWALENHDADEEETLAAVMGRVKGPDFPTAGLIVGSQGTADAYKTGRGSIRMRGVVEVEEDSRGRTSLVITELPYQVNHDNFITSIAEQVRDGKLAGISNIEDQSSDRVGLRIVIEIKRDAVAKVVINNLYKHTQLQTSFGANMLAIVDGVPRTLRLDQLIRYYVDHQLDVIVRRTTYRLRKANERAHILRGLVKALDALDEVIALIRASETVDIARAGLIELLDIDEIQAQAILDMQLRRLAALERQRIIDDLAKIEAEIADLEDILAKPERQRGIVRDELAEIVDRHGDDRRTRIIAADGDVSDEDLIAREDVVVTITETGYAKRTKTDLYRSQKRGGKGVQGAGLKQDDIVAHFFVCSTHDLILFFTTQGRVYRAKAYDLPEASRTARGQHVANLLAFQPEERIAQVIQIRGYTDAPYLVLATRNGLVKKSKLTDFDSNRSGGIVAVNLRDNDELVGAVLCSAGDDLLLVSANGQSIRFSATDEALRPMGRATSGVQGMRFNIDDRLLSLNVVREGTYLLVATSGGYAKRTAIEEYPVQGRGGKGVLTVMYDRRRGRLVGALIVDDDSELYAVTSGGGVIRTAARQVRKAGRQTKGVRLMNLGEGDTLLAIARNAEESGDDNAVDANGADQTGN

[2] = system: Mycobacterium tuberculosis; assay: Antimycobacterial activity against Mycobacterium tuberculosis H37Rv assessed as growth inhibition incubated for 7 days by microplate alamar blue assay; format: functional; settings: 168 h
Method in brief: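 M. tuberculosis H37Rv inoculum from fresh LJ medium, resuspended in 7H9 broth (0.1% casitone, 0.5% glycerol, OADC), set to McFarland No. 1 and diluted 1:20. Two-fold serial compound dilutions in 7H9-S, with growth and sterile controls. Incubated 7 days at 37 °C, then alamar blue overnight. MIC is the lowest concentration preventing the blue-to-pink colour change.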

DNA gyrase subunit B = DNA gyrase subunit B (Mycobacterium smegmatis, UniProt P0C559); assay: Inhibition of Mycobacterium smegmatis DNA gyrase B expressed in Escherichia coli BL21 (DE3) pLysS cells assessed as reduction in ATPase activity incubated for 100 mins by inorganic phosphate detection assay; parameters: species or system Mycolicibacterium smegmatis
DNA gyrase subunit B, sequence (P0C559 whole entry): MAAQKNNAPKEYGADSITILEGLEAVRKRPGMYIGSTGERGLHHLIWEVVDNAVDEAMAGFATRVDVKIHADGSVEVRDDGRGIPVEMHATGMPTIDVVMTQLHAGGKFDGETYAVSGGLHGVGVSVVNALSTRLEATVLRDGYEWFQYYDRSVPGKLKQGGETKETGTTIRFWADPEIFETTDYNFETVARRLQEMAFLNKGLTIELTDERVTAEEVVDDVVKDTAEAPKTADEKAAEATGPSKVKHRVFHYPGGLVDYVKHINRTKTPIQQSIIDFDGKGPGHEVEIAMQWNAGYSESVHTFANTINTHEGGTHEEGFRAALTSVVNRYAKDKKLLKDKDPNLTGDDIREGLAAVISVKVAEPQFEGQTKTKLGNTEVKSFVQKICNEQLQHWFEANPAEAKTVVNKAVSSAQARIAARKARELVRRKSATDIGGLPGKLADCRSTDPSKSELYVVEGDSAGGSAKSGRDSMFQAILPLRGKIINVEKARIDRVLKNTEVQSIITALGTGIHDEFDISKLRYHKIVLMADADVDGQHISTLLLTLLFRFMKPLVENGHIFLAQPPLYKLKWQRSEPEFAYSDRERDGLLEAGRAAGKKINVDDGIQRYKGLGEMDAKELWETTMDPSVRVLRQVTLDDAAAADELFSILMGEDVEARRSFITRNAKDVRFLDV

[3] = Cytotoxicity against mouse RAW264.7 cells assessed as inhibition of cell viability at 50 uM incubated for 48 hrs at 37 degC by MTT assay relative to control; format: cell-based; settings: read-out: INH
Method in brief: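 RAW 264.7 mouse macrophages, 5×10^5 cells per well, exposed to compound for 48 h at 37 °C under 5% CO2. MTT added 4 h before the end. Formazan dissolved in DMSO and absorbance read at 560 nm against blank. Triplicates, run twice.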

SMILES	IC50 [1]	MIC [2]	IC50 (DNA gyrase subunit B)	cytotoxicity at 48 h, 50 µM [3]
CCOC(=O)c1cnc2ccc(OC)cc2c1Nc1ccc(OCCCN2CCN(CC)CC2)cc1	6.85 µM	11.6 µM (≈ 5.7 µg/mL)	15.9 µM	21.6%
O=C(O)c1cnc2ccc(F)cc2c1Nc1ccc(OCCCN2CCOCC2)cc1	16.9 µM	14.7 µM (≈ 6.25 µg/mL)	31.3 µM	10.8%
O=C(O)c1cnc2ccccc2c1Nc1ccc(NCCCN2CCOCC2)cc1	5.56 µM	7.69 µM (≈ 3.13 µg/mL)	11.3 µM	0.55%
COc1c(N2C[C@@H]3CCCN[C@@H]3C2)c(F)cc2c(=O)c(C(=O)O)cn(C3CC3)c12 [MOXIFLOXACIN]	–	1.26 µM (≈ 0.506 µg/mL)	> 50 µM	–
CCOC(=O)c1cnc2ccccc2c1Nc1ccc(NCCCN2CCOCC2)cc1	8.73 µM	14.4 µM (≈ 6.25 µg/mL)	17.9 µM	1.82%
CCN1CCN(CCCNc2ccc(Nc3c(C(=O)NN)cnc4ccc(F)cc34)cc2)CC1	0.82 µM	3.3 µM (≈ 1.54 µg/mL)	1.15 µM	6.11%
CCN1CCN(CCCNc2ccc(Nc3c(C(=O)NN)cnc4ccc(OC)cc34)cc2)CC1	2.55 µM	13.1 µM (≈ 6.25 µg/mL)	3.26 µM	2.56%
CCN1CCN(CCCNc2ccc(Nc3c(C(=O)NN)cnc4ccc(C(F)(F)F)cc34)cc2)CC1	11 µM	30 µM (≈ 15.5 µg/mL)	26.3 µM	1.59%
NNC(=O)c1cnc2ccccc2c1Nc1ccc(NCCCN2CCOCC2)cc1	22.9 µM	44.9 µM (≈ 18.9 µg/mL)	> 50 µM	6.48%
O=C(O)c1cnc2ccc(C(F)(F)F)cc2c1Nc1ccc(NCCCN2CCOCC2)cc1	3.77 µM	6.59 µM (≈ 3.13 µg/mL)	7.89 µM	19.1%
COc1ccc2ncc(C(=O)O)c(Nc3ccc(OCCCN4CCOCC4)cc3)c2c1	12.9 µM	57.1 µM (≈ 25 µg/mL)	20.6 µM	11.4%
CCOC(=O)c1cnc2ccc(C(F)(F)F)cc2c1Nc1ccc(NCCCN2CCN(CC)CC2)cc1	3.77 µM	1.47 µM (≈ 0.779 µg/mL)	8.82 µM	20.1%
O=C(O)c1cnc2ccc(F)cc2c1Nc1ccc(NCCCN2CCOCC2)cc1	4.44 µM	29.5 µM (≈ 12.5 µg/mL)	15 µM	13.1%
CCN1CCN(CCCNc2ccc(Nc3c(C(=O)O)cnc4ccccc34)cc2)CC1	5.88 µM	11.8 µM (≈ 5.12 µg/mL)	11.3 µM	32.3%
CCOC(=O)c1cnc2ccc(OC)cc2c1Nc1ccc(NCCCN2CCOCC2)cc1	9.32 µM	23.4 µM (≈ 10.9 µg/mL)	22.3 µM	19.3%
CCOC(=O)c1cnc2ccccc2c1Nc1ccc(NCCCN2CCN(CC)CC2)cc1	3.25 µM	6.77 µM (≈ 3.13 µg/mL)	11.7 µM	20.4%
CO[C@H]1/C=C/O[C@@]2(C)Oc3c(C)c(O)c4c(O)c(c(/C=N/N5CCN(C)CC5)c(O)c4c3C2=O)NC(=O)/C(C)=C\C=C\[C@H](C)[C@H](O)[C@@H](C)[C@@H](O)[C@@H](C)[C@H](OC(C)=O)[C@@H]1C [RIFAMPIN]	–	0.23 µM (≈ 0.189 µg/mL)	–	–
CCN1CCN(CCCOc2ccc(Nc3c(C(=O)NN)cnc4ccc(F)cc34)cc2)CC1	2.96 µM	3.34 µM (≈ 1.56 µg/mL)	2.92 µM	11.9%
NNC(=O)c1cnc2ccccc2c1Nc1ccc(OCCCN2CCOCC2)cc1	0.72 µM	2.4 µM (≈ 1.01 µg/mL)	0.97 µM	44.6%
CCN1CCN(CCCNc2ccc(Nc3c(C(=O)O)cnc4ccc(OC)cc34)cc2)CC1	0.93 µM	3.48 µM (≈ 1.61 µg/mL)	1.32 µM	20.1%
CCOC(=O)c1cnc2ccccc2c1Nc1ccc(OCCCN2CCOCC2)cc1	7.53 µM	28.7 µM (≈ 12.5 µg/mL)	22.8 µM	17.7%
CCOC(=O)c1cnc2ccccc2c1Nc1ccc(OCCCN2CCN(CC)CC2)cc1	23.9 µM	13.5 µM (≈ 6.25 µg/mL)	> 50 µM	21.4%
CCOC(=O)c1cnc2ccc(OC)cc2c1Nc1ccc(NCCCN2CCN(CC)CC2)cc1	8.52 µM	25.4 µM (≈ 12.5 µg/mL)	9.55 µM	21.4%
CCOC(=O)c1cnc2ccc(C(F)(F)F)cc2c1Nc1ccc(OCCCN2CCN(CC)CC2)cc1	0.69 µM	2.94 µM (≈ 1.56 µg/mL)	0.97 µM	27.3%
O=C(O)c1cnc2ccccc2c1Nc1ccc(OCCCN2CCOCC2)cc1	21.8 µM	30.7 µM (≈ 12.5 µg/mL)	> 50 µM	11.3%

SMILES	IC50 [1]	MIC [2]	IC50 (DNA gyrase subunit B)	cytotoxicity at 48 h, 50 µM [3]
CCN1CCN(CCCOc2ccc(Nc3c(C(=O)O)cnc4ccc(F)cc34)cc2)CC1	5.96 µM	6.91 µM (≈ 3.13 µg/mL)	6.82 µM	24.2%
CCN1CCN(CCCOc2ccc(Nc3c(C(=O)NN)cnc4ccc(C(F)(F)F)cc34)cc2)CC1	9.33 µM	11.5 µM (≈ 5.95 µg/mL)	11.9 µM	20.1%
CCOC(=O)c1cnc2ccc(F)cc2c1Nc1ccc(NCCCN2CCOCC2)cc1	4.61 µM	13.4 µM (≈ 6.09 µg/mL)	11.3 µM	19.6%
NNC(=O)c1cnc2ccc(C(F)(F)F)cc2c1Nc1ccc(NCCCN2CCOCC2)cc1	19.9 µM	25.6 µM (≈ 12.5 µg/mL)	47.2 µM	7.94%
CO[C@@H]1[C@@H](OC(N)=O)[C@@H](O)[C@H](Oc2ccc3c(O)c(NC(=O)c4ccc(O)c(CC=C(C)C)c4)c(=O)oc3c2C)OC1(C)C [NOVOBIOCIN]	–	> 200 µM	–	–
CCOC(=O)c1cnc2ccc(C(F)(F)F)cc2c1Nc1ccc(OCCCN2CCOCC2)cc1	16.4 µM	43.1 µM (≈ 21.7 µg/mL)	38.8 µM	20.2%
O=C(O)c1cnc2ccc(C(F)(F)F)cc2c1Nc1ccc(OCCCN2CCOCC2)cc1	14.3 µM	13.2 µM (≈ 6.25 µg/mL)	27.8 µM	22.6%
CCOC(=O)c1cnc2ccc(F)cc2c1Nc1ccc(OCCCN2CCOCC2)cc1	7.63 µM	21.7 µM (≈ 9.85 µg/mL)	16.9 µM	44.1%
COc1ccc2ncc(C(=O)O)c(Nc3ccc(NCCCN4CCOCC4)cc3)c2c1	12.6 µM	28.6 µM (≈ 12.5 µg/mL)	38.9 µM	16.1%
CCOC(=O)c1cnc2ccc(F)cc2c1Nc1ccc(OCCCN2CCN(CC)CC2)cc1	11.8 µM	3.25 µM (≈ 1.56 µg/mL)	23.6 µM	21.6%
NNC(=O)c1cnc2ccc(F)cc2c1Nc1ccc(OCCCN2CCOCC2)cc1	21.4 µM	28.4 µM (≈ 12.5 µg/mL)	20.9 µM	13.7%
CCN1CCN(CCCOc2ccc(Nc3c(C(=O)O)cnc4ccc(C(F)(F)F)cc34)cc2)CC1	3.54 µM	19.8 µM (≈ 9.93 µg/mL)	7.91 µM	13.4%
CCN1CCN(CCCNc2ccc(Nc3c(C(=O)NN)cnc4ccccc34)cc2)CC1	9.42 µM	13.5 µM (≈ 6.04 µg/mL)	10.8 µM	3.36%
NNC(=O)c1cnc2ccc(F)cc2c1Nc1ccc(NCCCN2CCOCC2)cc1	10.6 µM	23.6 µM (≈ 10.3 µg/mL)	18.7 µM	29.1%
CCN1CCN(CCCOc2ccc(Nc3c(C(=O)NN)cnc4ccccc34)cc2)CC1	16.7 µM	13.9 µM (≈ 6.25 µg/mL)	28.4 µM	18.2%
CCOC(=O)c1cnc2ccc(OC)cc2c1Nc1ccc(OCCCN2CCOCC2)cc1	13.3 µM	13.3 µM (≈ 6.22 µg/mL)	14.9 µM	21.2%
COc1ccc2ncc(C(=O)NN)c(Nc3ccc(OCCCN4CCOCC4)cc3)c2c1	10.4 µM	55.4 µM (≈ 25 µg/mL)	10.6 µM	6.26%
CCN1CCN(CCCOc2ccc(Nc3c(C(=O)O)cnc4ccccc34)cc2)CC1	10.2 µM	27.2 µM (≈ 11.8 µg/mL)	21.7 µM	13.4%
NNC(=O)c1cnc2ccc(C(F)(F)F)cc2c1Nc1ccc(OCCCN2CCOCC2)cc1	19.9 µM	36.4 µM (≈ 17.8 µg/mL)	38.7 µM	0.07%
CCOC(=O)c1cnc2ccc(C(F)(F)F)cc2c1Nc1ccc(NCCCN2CCOCC2)cc1	3.12 µM	49.8 µM (≈ 25 µg/mL)	6.62 µM	20.2%
NNC(=O)c1ccncc1 [ISONIAZID]	–	0.66 µM (≈ 0.0905 µg/mL)	–	–
COc1ccc2ncc(C(=O)NN)c(Nc3ccc(NCCCN4CCOCC4)cc3)c2c1	15.3 µM	27.8 µM (≈ 12.5 µg/mL)	44.9 µM	9.59%
CCN1CCN(CCCOc2ccc(Nc3c(C(=O)NN)cnc4ccc(OC)cc34)cc2)CC1	5.89 µM	11.6 µM (≈ 5.57 µg/mL)	12.6 µM	2.72%
CCOC(=O)c1cnc2ccc(F)cc2c1Nc1ccc(NCCCN2CCN(CC)CC2)cc1	7.99 µM	13 µM (≈ 6.25 µg/mL)	16.9 µM	20.2%
